The whole screen tested about 200,000 compounds, of which about 2,000 (1%) were called active. The sample holds actives, similar compounds and a random draw of the others, so the mix is not that of the screen.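 The calls were made as follows: active = inhibition above the campaign mean inhibition of all tested compounds plus 3 SD (cut at about 20% in these data); inactive = the rest.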
Each molecule was assayed against Neuropeptide Y receptor type 1 (Homo sapiens) (UniProt P25929) (assay: NPY-Y1 receptor antagonists, primary screen, cell-based (AID 1040;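 also: 0% = DMSO wells given NPY plus isoproterenol and 100% = isoproterenol alone without NPY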)). Settings: HEK293-CNG Y1 cells, membrane potential fluorescence; at 3.6 µM; hits give high values; NPY at EC95, then isoproterenol.
Procedure, shortened: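 Material: HEK293 cells co-expressing NPY Y1 receptor and cyclic-nucleotide gated channel. Timing: compound incubation 1 h at room temperature, readout 45 min post-stimulation. Signal: fluorescence, membrane potential probe.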

Chain of Neuropeptide Y receptor type 1 (Homo sapiens) (P25929 whole entry, looked up): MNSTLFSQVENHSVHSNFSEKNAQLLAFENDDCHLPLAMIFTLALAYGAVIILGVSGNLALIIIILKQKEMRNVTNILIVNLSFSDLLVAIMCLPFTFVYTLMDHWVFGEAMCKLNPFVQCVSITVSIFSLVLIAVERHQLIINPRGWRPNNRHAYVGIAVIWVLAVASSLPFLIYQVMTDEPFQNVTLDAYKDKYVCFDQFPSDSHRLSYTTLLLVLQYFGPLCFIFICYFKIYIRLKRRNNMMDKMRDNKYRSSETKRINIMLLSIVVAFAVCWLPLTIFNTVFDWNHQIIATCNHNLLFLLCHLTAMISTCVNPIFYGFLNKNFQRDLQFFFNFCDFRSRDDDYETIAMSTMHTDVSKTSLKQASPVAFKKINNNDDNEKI

inhibition, active:
CC(Nc1nc(N2CCCC2)nc2ccccc12)c1ccccc1 (stereo unspecified) 32.6%
CCCSc1nc(NCc2ccco2)c2c3c(sc2n1)COC(C)(CC)C3 (stereo unspecified) 30.4%
COc1ccc(C(c2nnnn2C2CCCCC2)N2CCN(c3ccccc3F)CC2)cc1 (stereo unspecified) 23.3%
COc1ccc(C(=O)CSc2nnc(COc3ccccc3)n2Cc2ccco2)cc1 24.4%
COc1ccc(C2Nc3ccccc3C(=O)N2Cc2ccccc2)cc1Cn1nnc2ccccc21 (stereo unspecified) 27.9%
CCCc1[nH]nc2c1C(c1ccc(Br)s1)C(C#N)=C(N)O2 (stereo unspecified) 68.6%
CCS(=O)(=O)n1nc(-c2ccccc2)nc1SCc1ccccc1 28.2%
Cc1cc(C)c2c(-n3cccc3)c(NC(=O)OCc3ccccc3)sc2n1 36.9%
CCCCCCC(=O)Nc1nc(C)c(-c2csc(Nc3cccc(OC)c3)n2)s1 28.2%
Cc1ccc(OCC(=O)Nc2cccc3c2CCCC3)cc1C 21.6%
CS(=O)(=O)N1CCCC(C(=O)N2CCOCC2)C1 (stereo unspecified) 94.5%
COc1ccc(-c2[nH]nc(-c3ccccc3)c2-c2nc3ccccc3[nH]2)cc1 20.3%
O=C1c2ccccc2C(=O)N1c1ccccc1S(=O)C(F)(F)F (stereo unspecified) 21.4%
CCCCc1c(O)nc2n(c1=O)CCS2 20.6%
CC(=O)N1CC(C)c2scc(C)[n+]2-c2ccccc21 (stereo unspecified) 23.1%
Oc1ccc(-c2[nH]ncc2-c2nc3ccccc3s2)c(O)c1 62.6%
Cc1ccc(N2C(=O)C3N=NN(CC(=O)N4N=C(c5cccc6ccccc56)CC4c4ccccc4)C3C2=O)cc1 (stereo unspecified) 20.5%
O=C(Nc1ccccc1N1CCN(c2ccccc2)CC1)c1cccc(F)c1 44.1%
O=C(CC1CCCCC1)Nc1c2c(nn1-c1ccc(F)cc1)CS(=O)(=O)C2 46.3%
OC(COCCC12CC3CC(CC(C3)C1)C2)CN1CCCCC1 (stereo unspecified) 26.9%
Cc1cc(Oc2ccc(Cl)cc2)nc(SCC(=O)c2ccccc2)n1 44.4%

inhibition, inactive:
O=C(CN1CCN(C(=O)c2ccco2)CC1)Nc1ccc2c(c1)OCO2 0.97%
Fc1ccc2nc(-c3ccccc3)nc(SCc3nnc(-c4ccccc4)o3)c2c1 2.58%
Cc1nc(Nc2ccc(S(=O)(=O)N3CCCC3)cc2)c2nnn(Cc3ccccc3)c2n1 -11%
O=C(O)CCC(=O)Nc1nc2ccc([N+](=O)[O-])cc2s1 -1.24%
CC1(C)C=C2[C@H]3CC[C@@H]4[C@@]5(C)CCC(=O)C(C)(C)[C@@H]5CC[C@@]4(C)[C@]3(C)CC[C@@]2(C(=O)O)CC1 2.69%
CC1CCN(S(=O)(=O)c2ccc3ncn(CC(=O)N(C)C4CCCCC4)c(=O)c3c2)CC1 4.79%
CC1CCCN(CCOCCOc2ccccc2-c2ccccc2)C1 (stereo unspecified) 12.5%
COc1cc(OC)c(C(=O)Nc2ccccc2-c2ccccc2)cc1OC 2.51%
CCCCOC(=O)Nc1sc2nc(C)cc(C)c2c1-n1cccc1 2.5%
O=C(c1ccc(CSc2ccccc2)cc1)N1CCCCCC1 -0.16%
Cc1nn(C)c(C)c1Sc1ccccc1N -0.64%
O=C(CN1C(=O)NC2(CCCCCC2)C1=O)NC1CC1 0.75%
O=C(c1cc(-c2cccc(O)c2)on1)N1CCc2ccccc2C1 2.12%
O=C(CN1CCN(CC(=O)Nc2ccc3c(c2)OCO3)CC1)Nc1ccc(F)cc1 -3.14%
S=c1[nH]nc(Nc2ccccc2)s1 7.84%
CC(Oc1ccccc1F)C(=O)NN (stereo unspecified) 2.86%
COC(=O)c1ccc(C2C(Oc3ccccc3C)C(=O)N2CCc2ccc(OC)c(OC)c2)cc1 (stereo unspecified) 8.91%
Cc1c(CN2CCCC(C(=O)c3cccc(Cl)c3)C2)c(=O)n(-c2ccccc2)n1C (stereo unspecified) -2.25%
O=C(Nc1ccc2ccccc2c1)/C(=C/c1cccc(Br)c1)NC(=O)c1ccco1 7.08%
O=C(c1cccc(S(=O)(=O)Nc2ccccc2Cl)c1)N1CCN(C(=O)c2ccco2)CC1 -2.11%
CCCC(=O)Nc1nc2ccc(NC(=O)c3cccnc3)cc2s1 2.46%
O=C(COc1cccc(F)c1)Oc1ccc(C(=O)c2ccccc2)cc1 2.24%
Cc1cccc(C)c1OCC(O)CN1CCCCC1 (stereo unspecified) 6.39%
Cc1ccc(S(=O)(=O)N2CCOCC2)cc1C(=O)NC(=S)N(Cc1ccccc1)C(C)C 1.17%
CC(=O)c1cccc(CN2CCC(CO)(Cc3ccccc3)CC2)c1 2.21%
COCCn1c(-c2ccc(OC)c(OC)c2)nc2ccccc21 1.65%
CCOC(=O)c1cn(Cc2cccc(C)c2)nn1 -0.81%
CN1CCN(C(=O)/C(=C\c2cccs2)NC(=O)c2cccs2)CC1 -0.85%
Cc1ccc(-n2nc3ccc(NC(=O)/C=C/c4ccco4)cc3n2)cc1C 6.59%
Cc1c(/C=N\NC(=O)c2cc3ccccc3o2)c2ccccc2n1C 8.68%
CC(=O)N(CC1CCCO1)C1(C(=O)NC2CCCC2)CCCCC1 (stereo unspecified) 1.44%
CCN(CCCNC(=O)CSc1cc(=O)n(C)c2cc(Cl)ccc12)Cc1ccccc1 1.58%
CS(=O)(=O)n1nc(-c2ccccc2)nc1NCc1ccco1 -0.86%
Cc1cc(O)ccc1-c1cnc2ccccc2n1 -0.67%
CCCCCOC(=O)c1ccc(N2C(=O)C3C4C=CC(C4)C3C2=O)cc1 (stereo unspecified) -0.77%
Cc1ccc(OCC(=O)N/N=C/c2ccncc2)cc1 0.98%
O=S(=O)(Cc1ccccc1)c1nc2ccccc2n1Cc1ccccn1 -1.06%
CN1CCN(CCCCOc2ccccc2-c2ccccc2)CC1 12.9%
O=C(/C=C/c1ccc(OCc2c(F)cccc2Cl)cc1)N1CCOCC1 5.45%
CCn1ccnc1CN1CCCC(C(=O)c2ccc3c4c(cccc24)CC3)C1 (stereo unspecified) 3.36%
CC(=O)N1CCN(S(=O)(=O)c2cccc(C(=O)NC3CCC(C)CC3)c2)CC1 (stereo unspecified) 1.65%
COC(=O)c1ccc(CSc2ccccc2C)o1 -3.04%
Cc1nc([N+](=O)[O-])c(NCCCO)n1Cc1ccccc1 -2.13%
O=C(O)CSc1nccn1-c1cccc(Cl)c1 7.38%
CC1CN(CCOc2ccccc2[N+](=O)[O-])CC(C)O1 (stereo unspecified) -1.43%
CCOC(=O)c1[nH]c2c(c1C)C(=O)CC(c1ccc(N(C)C)cc1)C2 (stereo unspecified) 6.58%
COc1ccc(-n2nc3c(c2NC(=O)c2ccc(N4C(=O)CCC4=O)cc2)CSC3)cc1 2.78%
c1ccc(-c2cc(N3CCCCC3)c3ccccc3n2)cc1 15.9%
COC(=O)C(C(=O)Nc1cccc(Cl)c1C)C1CCCC1 (stereo unspecified) 5.62%
Cc1nc2cc(NC(=O)NC3CC3)ccc2n1C -0.07%
Cn1c(=O)c2c(ncn2CCc2ccccc2)n(C)c1=O -0.86%
Cc1ccc(Cl)cc1N1CCN(C(=O)c2cccc3c(=O)c(C)c(-c4ccccc4)oc23)CC1 4.2%
O=C(CCCNS(=O)(=O)c1cccc2nsnc12)NCCN1CCN(c2ccccc2F)CC1 1.63%
CC(=O)Nc1nc2ccccc2n1Cc1ccc(C)cc1 6.94%
COn1c(-c2ccc(Cl)cc2Cl)nc2ncccc21 5.03%
O=C(Nc1ccncc1)c1cc(-c2ccccn2)nc2ccc(Br)cc12 -2.88%
Cc1nonc1C(=O)N/N=C/c1ccc(O)cc1 -0.92%
COC(=O)COc1cccc2c(=O)n(CC(=O)NCCc3ccc(OC)c(OC)c3)ccc12 -1.97%
C/C(=C\c1ccccc1)C1NC(=O)c2c(sc3c2CCCC3)N1 (stereo unspecified) -4.04%
OCC1(Cc2ccccc2)CCN(Cc2cc3ccccc3o2)CC1 9.75%
c1ccc(Nc2nc(N3CCOCC3)c3ccccc3n2)cc1 3.28%
CC(=O)c1c(C)[nH]c(C(=O)COC(=O)c2cccc(S(=O)(=O)N(C)c3ccccc3)c2)c1C 2.37%
Cc1cccc2cc(CN(Cc3ccc4c(c3)OCO4)Cc3nnnn3C3CCCC3)c(=O)[nH]c12 -4.12%
O=C(c1cc(-c2ccccc2O)on1)N1CCCC1 -3.05%
COc1ccc(NC(=O)/C(C#N)=C\c2cc(OC)c(OCc3ccc(C(=O)O)cc3)cc2Br)cc1 2.86%
CCCOc1ccc(N/C=C/C(=O)C(C)(C)C)cc1 -0.02%
COC(=O)C1C(=O)NCC1c1ccc(C)cc1 (stereo unspecified) -2.75%
CCCOC(=O)c1[nH]c2c(c1C)C(=O)CC(c1cc(OC)c(OC)c(OC)c1)C2 (stereo unspecified) -8.2%
COc1ccc(C(C[N+](=O)[O-])n2nc(C)cc2C)cc1 (stereo unspecified) -2.49%
CCCS(=O)(=O)N1CCCC(C(=O)N2CCN(c3ccccc3)CC2)C1 (stereo unspecified) 0.57%
COC(=O)Cc1ccc(N(Cc2ccccc2F)S(=O)(=O)c2ccc(Br)cc2)cc1 18.1%
COc1ccc2[nH]c3c(=O)n(Cc4ccco4)cnc3c2c1 1.7%
NC(N)=N/N=C/c1ccc(Cl)c([N+](=O)[O-])c1 3.89%
O=C(NCC1CCCO1)c1ccc2ccccc2n1 (stereo unspecified) 2.64%
Cc1nnc(SCC(=O)N2c3ccccc3C(C)(c3ccc(Cl)cc3)CC2(C)C)s1 (stereo unspecified) 16.7%

From PubChem BioAssay AID1040 (The Scripps Research Institute Molecular Screening Center, 2008)
